From PubChem BioAssay
Hits are enriched below; roughly 1.9% of the tested compounds scored in any of these assays.
NadD inh: inhibitors of S. aureus NadD, primary screen, biochemical, colorimetric, uHTS. inhibition, % at 20 µM. Nicotinate-nucleotide adenylyltransferase NadD (Staphylococcus aureus N315). AID 602399, 2012. 360,000 tested, 0.78% active. purified NadD enzyme, colorimetric absorbance read-out; in the data active means inhibition above about 26%
VIM-2 inhibitor: VIM-2 metallo-beta-lactamase inhibitors, primary screen, biochemical, epi-absorbance readout, Pseudomonas aeruginosa enzyme | purified VIM-2, nitrocefin hydrolysis, epi-absorbance fluorescence | inhibition, % at 5.6 µM | 290,000 tested, 0.89% active | AID 1527, 2009;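 active means inhibition above the mean of all tested compounds plus 3 SD, cutoff set per screening run, cut at about 7.5% in these data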;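 further: red hydrolysis product quenches plate fluorescence so inhibitors raise well fluorescence; 0% = enzyme with DMSO and 100% = DMSO without enzyme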
IMP-1 inh: IMP-1 metallo-beta-lactamase inhibitors, primary screen, biochemical, epi-absorbance readout, Pseudomonas aeruginosa enzyme; 290,000 tested, 0.45% active; metallo-beta-lactamase IMP-1 (Pseudomonas aeruginosa); inhibition, % at 5.6 µM; purified IMP-1, nitrocefin hydrolysis, epi-absorbance fluorescence;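 active means inhibition above the mean plus 3 SD of all compounds in the same screening run, cut at about 4.5% in these data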;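 further: 0% = IMP-1 with DMSO and 100% = DMSO wells lacking enzyme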
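system = purified recombinant IMP-1 beta-lactamase | amount = 0.2 nM IMP-1, as dispensed | medium = HEPES buffer pH 7.1 with ZnSO4 and Brij 35 | times = 25 °C, 15 min preincubation, 25 min reaction | detection = plate fluorescence quenching by hydrolysis product, ex 480/em 530 nm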
core dimer inh: inhibitors of HCV core protein dimerization, primary screen, biochemical, TR-FRET, high-throughput. inhibition, % at 5 µM. AID 1899, 2009. 300,000 tested, 0.33% active. TR-FRET GST/Flag-core106 dimerization, 1536-well;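 active means inhibition above the mean of all tested compounds plus 3 SD, set per screening campaign, cut at about 45% in these data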
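System – GST-tagged and Flag-tagged HCV core protein residues 1-106 · Repeats – one well for each compound · Technique – TR-FRET 671 and 617 nm emission · Doses – one concentration, 5 µM, in 0.5% DMSO · Times – 4 h, 22.5 °C incubation · Also added – Eu donor and XL665 acceptor anti-tag antibodies · Measure – percent inhibition of core106 dimerization signal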
* = called active by the depositor; x = no result given; ! = a repeat was not active.

SMILES	NadD inh	VIM-2 inhibitor	IMP-1 inh	core dimer inh
O=c1[nH]c(=O)n(CCC2=CCCCC2)c(O)c1/C=N/Nc1cccc2ccccc12	30.5*	-1.3	-1.1	24.8
CCOC(=O)c1c(N)n(CCN2CCCCC2)c2nc3ccccc3nc12	-0.8	7.8*	1.7	8.0
CCCCn1c(O)c(C(C)=NCCCn2ccnc2)c(=O)[nH]c1=O	2.6	2.6	-1.8	-3.4
CCCCN1C(=O)/C(=C/c2ccc(N(C)C)cc2)C(=O)N(Cc2ccco2)C1=O	34.4*	-3.6	-2.5	33.6
C/C(=N\NC(N)=O)c1c(O)n(C)c(=O)n(C)c1=O	-9.6	-3.7	-2.2	-0.2
Cc1cccc(N2C(=O)NC(=O)/C(=C\c3cc(C)n(-c4sc5c(c4C#N)CCCC5)c3C)C2=O)c1C	29.1*	-2.0	-2.6	30.4
C=CCn1c(O)c(/C(C)=N/NC(=S)Nc2ccccc2)c(=O)[nH]c1=O	-4.6	3.5	-0.2	2.4
C=CCC1C(=O)NC(=S)NC1=O	-3.1	-0.7	-1.0	-5.8
CCOc1ccc(N2C(=O)/C(=C/c3ccco3)C(=O)NC2=S)cc1	86.8*	-0.9	0.4	31.1
Cc1ccccc1N1C(=O)/C(=C/c2ccco2)C(=O)NC1=S	x	-3.5	2.7	69.8*
C/C(=N/OC(=O)N(C)C)c1ncc(C(F)(F)F)cc1N1CCOCC1	-5.6	-4.0	-2.9	-3.2
Cc1ccc(OCCSC2=NN2c2cc(C)nc(N)n2)cc1	-4.5	-1.2	-0.8	-5.5
Cc1cc2c(C(C)C)c(O)c(O)c(C=O)c2c(O)c1-c1c(C)cc2c(C(C)C)c(O)c(O)c(C=O)c2c1O	50.3*	10.4*	13.9*!	x
CN1CCC(N(C)c2nc(-c3ccc([N+](=O)[O-])cc3)nc3ccccc23)CC1	-4.4	9.9*	-2.0	x
CCN(CC)CCCOC(=O)C(OC(C)C)(c1ccccc1)c1ccccc1	-9.1	-0.5	-2.3	-7.8
O=c1[nH]c(=S)n(C2CC2)c(O)c1/C=N/Nc1ccccc1	3.4	-2.5	-3.3	-20.8
O=C1NC(=O)C(=Cc2ccc(-c3ccccc3[N+](=O)[O-])o2)C(=O)N1	23.5	3.5	0.4	0.9
CC(c1ccccc1)n1cncc1C(=O)N1CCCC1=O (centres undefined)	-5.5	-1.7	-2.9	-9.4
CCC(C)N1C(=O)/C(=C/c2ccc3c(c2)CCN3CCCCl)C(=O)NC1=S (centres undefined)	39.7*	-0.7	-1.3	71.5*
CCN(CC)P(=O)(c1n(CC)cc[n+]1CC)N(CC)CC	19.2	-2.1	-2.5	0.3
O=c1[nH]c(=S)n(C2CC2)c(O)c1/C=N/Nc1cccc2ccccc12	29.7*	0.1	2.3	26.8
CCC(C)(C)n1nnnc1CN1CCC(n2c(C)nc3cc(C(F)(F)F)ccc32)CC1	-3.4	-4.6	-3.0	-10.1
COc1ccc(/C=C2/C(=O)NC(=O)N(c3ccc(C)c(C)c3)C2=O)cc1CN1C(=O)c2ccccc2C1=O	28.8*	-0.1	0.0	1.9
CCN1C(=O)C(=Cc2cc(C)n(C3CC3)c2C)C(=O)N(CC)C1=S	-0.2	0.1	11.6*	-0.8
Cc1cccc(N2C(=O)/C(=C/c3ccc(N4CCN(C)CC4)o3)C(=O)NC2=S)c1C	5.9	-3.5	-1.5	7.0
SMILES	NadD inh	VIM-2 inhibitor	IMP-1 inh	core dimer inh
C=CCn1c(O)c(/C(CC)=N/NC(=S)Nc2ccccc2)c(=O)[nH]c1=O	1.0	8.9*	-1.8	4.2
O=C1NC(=O)C(=Cc2ccc(SC3CCCCC3)o2)C(=O)N1	36.5*	-2.2	-0.7	-3.3
CCc1c(C)nc(N)nc1N1N=C1SCC(N)=O	-4.1	-4.7	-2.1	5.9
CCCCn1c(N)c(C(=O)NCCN2CCOCC2)c2nc3ccccc3nc21	4.1	3.6	-5.0	0.9
C=CCn1c(O)c(C=Nc2ccc(N(CC)CC)cc2)c(=O)[nH]c1=O	0.8	-4.5	5.3*	0.2
CCOC(=O)c1c(-n2c(C)cc(C=C3C(=O)NC(=O)NC3=O)c2C)sc2c1CCCC2	17.4	-2.3	0.5	10.4
O=C1NC(=O)C(=Cc2ccc(-c3cc(Cl)ccc3[N+](=O)[O-])o2)C(=O)N1	38.2*	1.6	-1.3	x
COc1cc2c(cc1OC)-c1c(OC)c(OC)c(OC)c3ccnc(c13)C2=O	x	9.4*	-4.2	-11.8
CC(=NCCCn1ccnc1)c1c(O)n(C)c(=O)n(C)c1=O	1.6	66.5*	-1.9	-6.1
Cn1cnnc1Sc1cc(N2CCNCC2)ccc1[N+](=O)[O-]	0.3	-0.2	-0.7	-7.8
